In data set [1] the target is T1, Class 1 phosphodiesterase PDEB1 (Trypanosoma brucei) (UniProt Q8WQX9).
T1 sequence (whole entry): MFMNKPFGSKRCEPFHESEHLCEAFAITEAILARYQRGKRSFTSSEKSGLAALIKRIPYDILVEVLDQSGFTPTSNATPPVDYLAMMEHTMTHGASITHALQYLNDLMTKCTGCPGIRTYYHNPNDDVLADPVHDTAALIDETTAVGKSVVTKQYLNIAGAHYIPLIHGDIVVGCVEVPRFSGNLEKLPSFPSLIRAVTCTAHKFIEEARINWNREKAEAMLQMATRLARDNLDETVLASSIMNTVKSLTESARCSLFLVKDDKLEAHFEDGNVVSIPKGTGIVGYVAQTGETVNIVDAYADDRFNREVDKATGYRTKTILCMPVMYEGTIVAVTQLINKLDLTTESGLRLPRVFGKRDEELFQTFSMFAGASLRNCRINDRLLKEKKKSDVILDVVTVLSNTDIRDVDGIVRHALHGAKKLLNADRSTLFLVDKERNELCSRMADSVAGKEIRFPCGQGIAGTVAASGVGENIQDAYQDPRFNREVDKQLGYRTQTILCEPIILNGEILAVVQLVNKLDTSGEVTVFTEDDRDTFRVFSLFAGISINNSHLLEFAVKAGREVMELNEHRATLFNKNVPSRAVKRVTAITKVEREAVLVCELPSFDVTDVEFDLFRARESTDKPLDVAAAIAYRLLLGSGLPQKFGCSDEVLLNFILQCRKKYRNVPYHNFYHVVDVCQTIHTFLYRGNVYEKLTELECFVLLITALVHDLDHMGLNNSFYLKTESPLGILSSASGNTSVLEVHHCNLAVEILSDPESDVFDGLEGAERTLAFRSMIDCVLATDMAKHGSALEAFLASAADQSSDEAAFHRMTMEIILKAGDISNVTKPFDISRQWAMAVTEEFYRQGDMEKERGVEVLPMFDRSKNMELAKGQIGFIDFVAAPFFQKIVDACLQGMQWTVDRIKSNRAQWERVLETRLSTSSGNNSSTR
The data set can be described thus: Inhibition of PDEB1 in bloodstream form of Trypanosoma brucei Lister 427 assessed as increase in intracellular cAMP levels at 0.3 uM after 5 hrs by ELISA. Type of data set: cell-based. The method, boiled down:
(§1)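 Log-phase bloodstream forms in HMI-9/FBS at 2 × 10^6 cells/mL, 6 mL subcultures; test drug 0.1–10 μM, reference inhibitor 0.3 μM, pentamidine 0.025 μM or no drug; 5 h at 37 °C, 5% CO2. 5 × 10^6 cells pelleted, lysed 20 min on ice in 0.1 M HCl, supernatant frozen for cAMP. Duplicates; mean of four determinations ± SEM; Student's t-test.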
For orientation: cAMP levels reflect the balance of adenylyl cyclase and phosphodiesterase activity.

For data set [2], the target named is 3',5'-cyclic-AMP phosphodiesterase 4B (Homo sapiens, UniProt Q07343). The data set can be described thus: Inhibition of full length recombinant human PDE4B1 expressed in Sf21 insect cells using cAMP as substrate by scintillation proximity assay. For orientation: SPA uses beads or plates that emit light when radiolabelled molecules are held near them.
Sequence of 3',5'-cyclic-AMP phosphodiesterase 4B (Q07343 whole entry): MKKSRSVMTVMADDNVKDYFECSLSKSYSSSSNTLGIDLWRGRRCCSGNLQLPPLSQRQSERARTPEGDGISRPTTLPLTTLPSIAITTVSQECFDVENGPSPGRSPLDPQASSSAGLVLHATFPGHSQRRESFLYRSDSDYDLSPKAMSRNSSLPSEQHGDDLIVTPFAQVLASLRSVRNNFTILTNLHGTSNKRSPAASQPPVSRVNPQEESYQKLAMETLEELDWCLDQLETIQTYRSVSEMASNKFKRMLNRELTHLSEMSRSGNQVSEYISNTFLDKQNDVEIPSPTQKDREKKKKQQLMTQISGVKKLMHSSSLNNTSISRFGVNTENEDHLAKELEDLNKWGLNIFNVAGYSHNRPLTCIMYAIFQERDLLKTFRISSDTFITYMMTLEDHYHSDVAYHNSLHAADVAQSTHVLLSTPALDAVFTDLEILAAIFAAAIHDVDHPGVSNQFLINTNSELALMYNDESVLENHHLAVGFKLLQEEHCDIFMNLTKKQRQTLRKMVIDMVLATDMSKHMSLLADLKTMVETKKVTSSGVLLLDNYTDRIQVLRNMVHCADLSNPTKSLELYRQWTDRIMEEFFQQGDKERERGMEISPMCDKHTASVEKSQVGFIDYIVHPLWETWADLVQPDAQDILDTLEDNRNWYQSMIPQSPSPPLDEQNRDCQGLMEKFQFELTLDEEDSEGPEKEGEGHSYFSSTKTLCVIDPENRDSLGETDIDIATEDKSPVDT
In data set [3] the target is T2, Class 1 phosphodiesterase PDEB1 (Trypanosoma brucei, UniProt Q8WQX9).
T2 sequence (Q8WQX9 whole entry): T1 sequence (whole entry)
Briefly: Inhibition of full length Trypanosoma brucei PDEB1 expressed in Sf21 insect cells using cAMP as substrate by scintillation proximity assay. The procedure, abridged:
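Enzyme amount set so that under 20% of substrate was consumed. Ki reported as mean ± SD of at least two independent experiments.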

Data set [4] deals with T1, Class 1 phosphodiesterase PDEB1 (Trypanosoma brucei). Briefly: Inhibition of PDEB1 in bloodstream form of Trypanosoma brucei Lister 427 assessed as increase in intracellular cAMP levels at 0.025 uM after 5 hrs by ELISA. The data set is classed as cell-based. The procedure, abridged: as §1
A short description of data set [5]: Selectivity ratio of Ki for full length recombinant human PDE4B1 to Ki for full length Trypanosoma brucei PDEB1.
The test system of data set [6] is Trypanosoma brucei. The data set can be described thus: Antitrypanosomal activity against trypomastigote form of Trypanosoma brucei Squib 427 assessed as parasite growth inhibition after 72 hrs by resazurin assay. Type of data set: functional, organism-based. As to conditions: Squib 427, 72 h. The method, boiled down: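 Suramin-sensitive Squib-427 bloodstream trypomastigotes grown in HMI-9 + 10% FCS at 37 °C, 5% CO2. About 1.5 × 10^4 parasites per well exposed to five concentrations (64, 16, 4, 1, 0.25 μM), DMSO ≤0.5% final. After 72 h, resazurin added and absorbance read at 540 nm 4 h later, expressed as % of blank controls. Suramin reference; IC50 from triplicate experiments, mean ± SD.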
A general note: Resazurin is reduced to fluorescent resorufin, in cell work by metabolically active cells.

The test system of a further data set is MRC5. Briefly: Cytotoxicity against human MRC5 cells assessed as decrease in cell viability after 72 hrs by resazurin assay. Type of data set: cell-based. The note with it: mrc5, 72 h.
Data set [7] relates to Trypanosoma brucei. Briefly: Antitrypanosomal activity against bloodstream form of Trypanosoma brucei Lister 427 assessed as appearance of rounded cells with multiple flagella at 10 uM after 12 hrs by DAPI staining-based fluorescence microscopic method. The data set is classed as functional, organism-based. The procedure, abridged:
(§2)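 Bloodstream-form trypanosomes seeded at 2 × 10^5 cells/mL with 10 μM drug; samples taken at 0, 6, 12 and 24 h, pelleted at 4 °C, washed in PBS pH 7.4, air-dried on slides, fixed 15 min in 4% formaldehyde/PBS, mounted with DAPI. Nuclei, kinetoplasts, cell division and morphology were scored by brightfield and fluorescence microscopy.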

For data set [8], the system named is Trypanosoma brucei. The data set can be described thus: Antitrypanosomal activity against bloodstream form of Trypanosoma brucei Lister 427 assessed as defect in cytokinesis at 10 uM after 6 hrs by DAPI staining-based fluorescence microscopic method. The data set is classed as functional, organism-based. The procedure, abridged:
as §2

In data set [9] the test system is Trypanosoma brucei. The data set can be described thus: Antitrypanosomal activity against bloodstream form of Trypanosoma brucei Lister 427 assessed as appearance of misshapen cells at 10 uM after 24 hrs by DAPI staining-based fluorescence microscopic method. Type of data set: functional, organism-based. The method, boiled down: as §2
The target of data set [10] is T1, Class 1 phosphodiesterase PDEB1 (Trypanosoma brucei). The data set can be described thus: Inhibition of PDEB1 in bloodstream form of Trypanosoma brucei Lister 427 assessed as increase in intracellular cAMP levels after 5 hrs by ELISA. The data set is classed as cell-based. The procedure, abridged: as §1

Active and inactive are the calls of the source. No cut-off for these calls is given here.

A word on the Ki: it is the equilibrium dissociation constant of an inhibitor or competing ligand from its target. For `COc1ccc(C2=NN(C3CCCCCC3)C(=O)[C@@H]3CC=CC[C@H]23)cc1OCCCCOc1ccc(-c2nnn[nH]2)cc1`, the inhibition result in [1] is “Active”. Further, in [2], the inhibition constant Ki was 0.631 nM.
`COc1ccc(C2=NN(C3CCCCCC3)C(=O)[C@H]3CC=CC[C@@H]23)cc1-c1ccc(C(=O)NCC(N)=O)cc1`: the figures for the inhibition constant (Ki) in data set [3] and in data set [2] were 3980 nM and 50100 nM, respectively.
`N=C(N)c1ccc(OCCCCCOc2ccc(C(=N)N)cc2)cc1`: in data set [4], the inhibition entry was “inactive”.
As for `COc1ccc(C2=NN(C(C)C)C(=O)[C@@H]3CC=CC[C@H]23)cc1-c1ccc(C(=O)N2CCC[C@@H]2C(N)=O)cc1` (racemic), in data set [5], the Ratio Ki was 18.
Still for that read-out and setting: the same measure for `COc1ccc(C2=NN(C(C)C)C(=O)[C@@H]3CC=CC[C@H]23)cc1-c1ccc(C(=O)N2CC[C@@H](O)C2)cc1` (racemic): 15; for `COc1ccc(C2=NN(C3CCCCCC3)C(=O)[C@@H]3CC=CC[C@H]23)cc1-c1ccc(C(=O)N2CCC[C@@H]2C(N)=O)cc1` (racemic): 13; for `COc1ccc(C2=NN(C3CCCCCC3)C(=O)[C@@H]3CC=CC[C@H]23)cc1-c1ccc(C(=O)N2CC[C@@H](O)C2)cc1` (racemic): 9.
Take `COc1ccc(C2=NN(C3CCCCCC3)C(=O)[C@@H]3CC=CC[C@H]23)cc1-c1ccc(C#N)cc1` (relative stereo): the Ki in data set [3] was 501 nM; in [2], 31.6 nM. Moreover, the Ratio Ki in data set [5] turned out to be 0.1.
Consider `COc1ccc(C2=NN(C3CCCCCC3)C(=O)[C@@H]3CC=CC[C@H]23)cc1-c1ccc(C(N)=O)cc1` (relative stereo), for which the Ki in data set [3] and in data set [2] was 158 nM throughout. The Ratio Ki in data set [5] was 1.
For the compound `COc1ccc(C2=NN(C3CCCCCC3)C(=O)[C@@H]3CC=CC[C@H]23)cc1-c1cccc(C(=O)O)c1` (relative stereo), the Ki in data set [3] was 7940 nM; in data set [2], 12600 nM. The Ratio Ki in [5] worked out at 2.
The like results for `COc1ccc(C2=NN(C3CCCCCC3)C(=O)[C@@H]3CC=CC[C@H]23)cc1-c1ccc(C(=O)NCC(=O)NCCO)cc1` (relative stereo) were, in that order, 398 nM, 3160 nM and 7.
What is called CC50 is the concentration at which the toxic effect on the cells reaches its halfway point. For the compound `COc1ccc(C2=NN(C(C)C)C(=O)[C@@H]3CC=CC[C@H]23)cc1-c1ccc(C(=O)NCC(N)=O)cc1` (relative stereo), the values for the inhibition constant (Ki) in data set [3] and in data set [2] were 100 nM and 2000 nM, respectively. The IC50 in the data set with Trypanosoma brucei [6] (read-out: IC50) came out at 6700 nM. For the same compound, the CC50 with MRC5 came out at 35000 nM.
For the compound `COc1ccc(C2=NN(C3CCCCCC3)C(=O)[C@@H]3CC=CC[C@H]23)cc1-c1ccc(C(=O)O)cc1` (relative stereo), the figures for the inhibition constant Ki in data set [3] and in data set [2] were 1580 nM and 7940 nM, respectively. Further, in data set [5], the Ratio Ki came to 5.
Taken in the same sequence, the figures for `COc1ccc(C2=NN(C3CCCCCC3)C(=O)[C@@H]3CC=CC[C@H]23)cc1-c1ccc(C(=O)N(C)CC(N)=O)cc1` (relative stereo) were 398 nM, 2510 nM and 7.
Taken in the same sequence, the figures for `COc1ccc(C2=NN(C3CCCCCC3)C(=O)[C@@H]3CC=CC[C@H]23)cc1-c1ccc(C(=O)NCCC(N)=O)cc1` (relative stereo) were 501 nM, 1000 nM and 2.
Taken in the same sequence, the figures for `COCCNC(=O)CNC(=O)c1ccc(-c2cc(C3=NN(C4CCCCCC4)C(=O)[C@@H]4CC=CC[C@H]34)ccc2OC)cc1` (relative stereo) were 501 nM, 3980 nM and 8.
Consider `COc1ccc(C2=NN(C3CCCCCC3)C(=O)[C@@H]3CC=CC[C@H]23)cc1-c1ccc(C(=O)NCC(N)=O)cc1` (relative stereo), for which the outcome in the data set with Trypanosoma brucei [7], with Trypanosoma brucei [8] and in the data set with Trypanosoma brucei [9] was Active. In the data set on Trypanosoma brucei [6] (read-out: IC50), the IC50 worked out at 5500 nM. Besides, the inhibition result in data set [10] was “Dose-dependent effect”. Further, the 50% cytotoxic concentration (CC50) in the data set with MRC5 stood at 36000 nM.
On to `COc1ccc(C2=NN(C3CCCCCC3)C(=O)[C@@H]3CC=CC[C@H]23)cc1-c1ccc(C(=O)NCC(=O)NC(C)C)cc1` (relative stereo), for which the inhibition constant (Ki) in [3] is 2000 nM; in data set [2], 6310 nM. The Ratio Ki in data set [5] is 4.
`COc1ccc(C2=NN(C3CCCCCC3)C(=O)[C@@H]3CC=CC[C@H]23)cc1-c1ccc(C(=O)NCCNC(C)=O)cc1` (relative stereo): the inhibition constant (Ki) in data set [3] is 794 nM; in data set [2], 3980 nM. The Ratio Ki in [5] is 5.
The like results for `COCCNC(=O)c1ccc(-c2cc(C3=NN(C4CCCCCC4)C(=O)[C@@H]4CC=CC[C@H]34)ccc2OC)cc1` (relative stereo) were, in that order, 316 nM, 2000 nM and 7.
Taken in the same sequence, the figures for `CNC(=O)CNC(=O)c1ccc(-c2cc(C3=NN(C4CCCCCC4)C(=O)[C@@H]4CC=CC[C@H]34)ccc2OC)cc1` (relative stereo) were 398 nM, 2510 nM and 6.
Taken in the same sequence, the figures for `COc1ccc(C2=NN(C3CCCCCC3)C(=O)[C@@H]3CC=CC[C@H]23)cc1-c1ccc(C(=O)NCC(=O)N(C)C)cc1` (relative stereo) were 794 nM, 3160 nM and 4.
Regarding `COc1ccc(C2=NN(C3CCCCCC3)C(=O)[C@@H]3CC=CC[C@H]23)cc1-c1ccc(C(=O)N2CC(=O)N(C)C2)cc1` (relative stereo), the Ratio Ki in data set [5] turned out to be 1.4.
For `COc1ccc(C2=NN(C3CCCCCC3)C(=O)[C@@H]3CC=CC[C@H]23)cc1-c1ccc(C(=O)N2CCC(=O)C2)cc1` (relative stereo), the Ratio Ki in [5] was determined as 3.
Same read-out and setting: the same measure for `COc1ccc(C2=NN(C3CCCCCC3)C(=O)[C@@H]3CC=CC[C@H]23)cc1-c1ccc(C(=O)N2CNC(=O)C2)cc1` (relative stereo): 1.
Regarding `O=C(Nc1c(Cl)cncc1Cl)c1ccc(OC(F)F)c(OCC2CC2)c1` [ROFLUMILAST], the Ki in [3] was 3160 nM.
As for `Cc1ccc(C(=O)Nc2ccc(S(=O)(=O)O)c3cc(S(=O)(=O)O)cc(S(=O)(=O)O)c23)cc1NC(=O)c1cccc(NC(=O)Nc2cccc(C(=O)Nc3cc(C(=O)Nc4ccc(S(=O)(=O)O)c5cc(S(=O)(=O)O)cc(S(=O)(=O)O)c45)ccc3C)c2)c1` [SURAMIN], the IC50 in the data set with Trypanosoma brucei [6] (read-out: pIC50 (converted)) is 39.8 nM.
